Assay results reported in ChEMBL document CHEMBL3352573 (Bioorg Med Chem, 2014).

biological target: Melanocortin receptor 4 (Homo sapiens, UniProt P32245); assay: Displacement of Eu-DTPA-NDP-a-MSH chelate from human melanocortin-4 receptor expressed in HEK293 cells after 1 hr by competitive DELFIA assay; assay type: cell-based
Procedure, shortened: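 HEK293 cells stably carrying hMC4R (pcDNA3.1) were grown in DMEM plus 10% FBS, seeded at 12,000 cells/well and cultured 3 days. Whole cells were competed with unlabeled ligand against 10 nM (final) Eu-DTPA-NDP-α-MSH in binding medium (DMEM, 1 mM 1,10-phenanthroline, bacitracin, leupeptin, 0.3% BSA) for 1 h at 37 °C, in quadruplicate. EC50 and Hill slope came from variable-slope sigmoidal fits.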

Chain of Melanocortin receptor 4 (P32245 whole entry): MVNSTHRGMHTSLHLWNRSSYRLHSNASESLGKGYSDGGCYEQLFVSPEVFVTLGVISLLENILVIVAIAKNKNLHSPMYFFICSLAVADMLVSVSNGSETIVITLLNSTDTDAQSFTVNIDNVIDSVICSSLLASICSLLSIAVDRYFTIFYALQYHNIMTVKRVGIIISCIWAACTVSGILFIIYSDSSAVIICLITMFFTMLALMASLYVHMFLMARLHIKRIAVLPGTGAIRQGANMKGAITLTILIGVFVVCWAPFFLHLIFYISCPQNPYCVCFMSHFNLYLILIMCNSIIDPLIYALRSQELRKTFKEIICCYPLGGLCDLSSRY

Row | EC50 [nM] | Structure (SMILES)
1 | 4.1 | CCCC[C@H](NC(=O)CNC(=O)[C@@H]1CCCN1C(=O)CNC(=O)[C@@H]1CCCN1C(=O)CNC(=O)[C@@H]1CCCN1C(=O)CNC(=O)[C@@H]1CCCN1C(=O)CNC(=O)[C@@H]1CCCN1C(=O)CNC(=O)[C@@H]1CCCN1C(=O)[C@H](Cc1c[nH]c2ccccc12)NC(=O)[C@H](CCCNC(=N)N)NC(=O)[C@@H](Cc1ccccc1)NC(=O)[C@H](Cc1cnc[nH]1)NC(=O)[C@H](CCC(=O)O)NC(=O)[C@H](CCCC)NC(=O)[C@H](CO)NC(C)=O)C(=O)N[C@H]1CC(=O)NCCCC[C@@H](C(N)=O)NC(=O)[C@H](Cc2c[nH]c3ccccc23)NC(=O)[C@H](CCCNC(=N)N)NC(=O)[C@@H](Cc2ccc3ccccc3c2)NC(=O)[C@H](Cc2cnc[nH]2)NC1=O
2 | 2 | CCCC[C@H](NC(=O)CNC(=O)[C@@H]1CCCN1C(=O)CNC(=O)[C@@H]1CCCN1C(=O)CNC(=O)[C@@H]1CCCN1C(=O)CNC(=O)[C@@H]1CCCN1C(=O)CNC(=O)[C@@H]1CCCN1C(=O)CNC(=O)[C@@H]1CCCN1C(=O)CNC(=O)[C@@H]1CCCN1C(=O)CNC(=O)[C@@H]1CCCN1C(=O)CNC(=O)[C@@H]1CCCN1C(=O)[C@H](Cc1c[nH]c2ccccc12)NC(=O)[C@H](CCCNC(=N)N)NC(=O)[C@@H](Cc1ccccc1)NC(=O)[C@H](Cc1cnc[nH]1)NC(=O)[C@H](CCC(=O)O)NC(=O)[C@H](CCCC)NC(=O)[C@H](CO)NC(C)=O)C(=O)N[C@H]1CC(=O)NCCCC[C@@H](C(N)=O)NC(=O)[C@H](Cc2c[nH]c3ccccc23)NC(=O)[C@H](CCCNC(=N)N)NC(=O)[C@@H](Cc2ccc3ccccc3c2)NC(=O)[C@H](Cc2cnc[nH]2)NC1=O

system: not listed separately; assay: Retention time of the compound by reverse-phase HPLC method; assay type: physicochemical
Procedure, shortened: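 Analytical reverse-phase HPLC on a C18 column (Jupiter 5U C18 300A), 10–40% acetonitrile with 0.1% TFA linear over 30 min at 1 mL/min, UV detection at 220 and 280 nm.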

Row | Structure (SMILES) | Retention_time [min]
3 | CCCC[C@H](NC(=O)CNC(=O)[C@@H]1CCCN1C(=O)CNC(=O)[C@@H]1CCCN1C(=O)CNC(=O)[C@@H]1CCCN1C(=O)CNC(=O)[C@@H]1CCCN1C(=O)CNC(=O)[C@@H]1CCCN1C(=O)CNC(=O)[C@@H]1CCCN1C(C)=O)C(=O)N[C@H]1CC(=O)NCCCC[C@@H](C(N)=O)NC(=O)[C@H](Cc2c[nH]c3ccccc23)NC(=O)[C@H](CCCNC(=N)N)NC(=O)[C@@H](Cc2ccc3ccccc3c2)NC(=O)[C@H](Cc2cnc[nH]2)NC1=O | 11.9
4 | CCCC[C@H](NC(=O)CNC(=O)[C@@H]1CCCN1C(=O)CNC(=O)[C@@H]1CCCN1C(=O)CNC(=O)[C@@H]1CCCN1C(=O)CNC(=O)[C@@H]1CCCN1C(=O)CNC(=O)[C@@H]1CCCN1C(=O)CNC(=O)[C@@H]1CCCN1C(=O)CNC(=O)[C@@H]1CCCN1C(=O)CNC(=O)[C@@H]1CCCN1C(=O)CNC(=O)[C@@H]1CCCN1C(C)=O)C(=O)N[C@H]1CC(=O)NCCCC[C@@H](C(N)=O)NC(=O)[C@H](Cc2c[nH]c3ccccc23)NC(=O)[C@H](CCCNC(=N)N)NC(=O)[C@@H](Cc2ccc3ccccc3c2)NC(=O)[C@H](Cc2cnc[nH]2)NC1=O | 11.9
5 | CCCC[C@H](NC(=O)COCC(=O)NCCCOCCOCCOCCCNC(=O)CNC(=O)[C@@H]1CCCN1C(=O)CNC(=O)[C@@H]1CCCN1C(=O)CNC(=O)[C@@H]1CCCN1C(=O)COCC(=O)NCCCOCCOCCOCCCNC(C)=O)C(=O)N[C@H]1CC(=O)NCCCC[C@@H](C(N)=O)NC(=O)[C@H](Cc2c[nH]c3ccccc23)NC(=O)[C@H](CCCNC(=N)N)NC(=O)[C@@H](Cc2ccc3ccccc3c2)NC(=O)[C@H](Cc2cnc[nH]2)NC1=O | 12.3
6 | CCCC[C@H](NC(=O)COCC(=O)NCCCOCCOCCOCCCNC(C)=O)C(=O)N[C@H]1CC(=O)NCCCC[C@@H](C(N)=O)NC(=O)[C@H](Cc2c[nH]c3ccccc23)NC(=O)[C@H](CCCNC(=N)N)NC(=O)[C@@H](Cc2ccc3ccccc3c2)NC(=O)[C@H](Cc2cnc[nH]2)NC1=O | 12.5
7 | CCCC[C@H](NC(=O)COCC(=O)NCCCOCCOCCOCCCNC(=O)COCC(=O)NCCCOCCOCCOCCCNC(C)=O)C(=O)N[C@H]1CC(=O)NCCCC[C@@H](C(N)=O)NC(=O)[C@H](Cc2c[nH]c3ccccc23)NC(=O)[C@H](CCCNC(=N)N)NC(=O)[C@@H](Cc2ccc3ccccc3c2)NC(=O)[C@H](Cc2cnc[nH]2)NC1=O | 12.5
8 | CCCC[C@H](NC(C)=O)C(=O)N[C@H]1CC(=O)NCCCC[C@@H](C(=O)NCCCOCCOCCOCCCNC(=O)COCC(=O)N2CCC[C@H]2C(=O)NCC(=O)N2CCC[C@H]2C(=O)NCC(=O)N2CCC[C@H]2C(=O)NCC(=O)NCCCOCCOCCOCCCNC(=O)COCC(=O)N[C@@H](CCCC)C(=O)N[C@H]2CC(=O)NCCCC[C@@H](C(N)=O)NC(=O)[C@H](Cc3c[nH]c4ccccc34)NC(=O)[C@H](CCCNC(=N)N)NC(=O)[C@@H](Cc3ccc4ccccc4c3)NC(=O)[C@H](Cc3cnc[nH]3)NC2=O)NC(=O)[C@H](Cc2c[nH]c3ccccc23)NC(=O)[C@H](CCCNC(=N)N)NC(=O)[C@@H](Cc2ccc3ccccc3c2)NC(=O)[C@H](Cc2cnc[nH]2)NC1=O | 13.6
9 | CCCC[C@H](NC(C)=O)C(=O)N[C@H]1CC(=O)NCCCC[C@@H](C(=O)NCCCOCCOCCOCCCNC(=O)COCC(=O)N[C@@H](CCCC)C(=O)N[C@H]2CC(=O)NCCCC[C@@H](C(N)=O)NC(=O)[C@H](Cc3c[nH]c4ccccc34)NC(=O)[C@H](CCCNC(=N)N)NC(=O)[C@@H](Cc3ccc4ccccc4c3)NC(=O)[C@H](Cc3cnc[nH]3)NC2=O)NC(=O)[C@H](Cc2c[nH]c3ccccc23)NC(=O)[C@H](CCCNC(=N)N)NC(=O)[C@@H](Cc2ccc3ccccc3c2)NC(=O)[C@H](Cc2cnc[nH]2)NC1=O | 14
10 | CCCC[C@H](NC(C)=O)C(=O)N[C@H]1CC(=O)NCCCC[C@@H](C(=O)NCCCOCCOCCOCCCNC(=O)COCC(=O)NCCCOCCOCCOCCCNC(=O)COCC(=O)N[C@@H](CCCC)C(=O)N[C@H]2CC(=O)NCCCC[C@@H](C(N)=O)NC(=O)[C@H](Cc3c[nH]c4ccccc34)NC(=O)[C@H](CCCNC(=N)N)NC(=O)[C@@H](Cc3ccc4ccccc4c3)NC(=O)[C@H](Cc3cnc[nH]3)NC2=O)NC(=O)[C@H](Cc2c[nH]c3ccccc23)NC(=O)[C@H](CCCNC(=N)N)NC(=O)[C@@H](Cc2ccc3ccccc3c2)NC(=O)[C@H](Cc2cnc[nH]2)NC1=O | 13.9
11 | CCCC[C@H](NC(=O)CNC(=O)[C@@H]1CCCN1C(=O)CNC(=O)[C@@H]1CCCN1C(=O)CNC(=O)[C@@H]1CCCN1C(=O)CNC(=O)[C@@H]1CCCN1C(=O)CNC(=O)[C@@H]1CCCN1C(=O)CNC(=O)[C@@H]1CCCN1C(=O)[C@H](Cc1c[nH]c2ccccc12)NC(=O)[C@H](CCCNC(=N)N)NC(=O)[C@@H](Cc1ccccc1)NC(=O)[C@H](Cc1cnc[nH]1)NC(=O)[C@H](CCC(=O)O)NC(=O)[C@H](CCCC)NC(=O)[C@H](CO)NC(C)=O)C(=O)N[C@H]1CC(=O)NCCCC[C@@H](C(N)=O)NC(=O)[C@H](Cc2c[nH]c3ccccc23)NC(=O)[C@H](CCCNC(=N)N)NC(=O)[C@@H](Cc2ccc3ccccc3c2)NC(=O)[C@H](Cc2cnc[nH]2)NC1=O | 12

Results, then the compound that gave them:

Row | Retention_time [min] | Structure (SMILES)
12 | 11.9 | CCCC[C@H](NC(=O)CNC(=O)[C@@H]1CCCN1C(=O)CNC(=O)[C@@H]1CCCN1C(=O)CNC(=O)[C@@H]1CCCN1C(=O)CNC(=O)[C@@H]1CCCN1C(=O)CNC(=O)[C@@H]1CCCN1C(=O)CNC(=O)[C@@H]1CCCN1C(=O)CNC(=O)[C@@H]1CCCN1C(=O)CNC(=O)[C@@H]1CCCN1C(=O)CNC(=O)[C@@H]1CCCN1C(=O)CNC(=O)[C@@H]1CCCN1C(=O)CNC(=O)[C@@H]1CCCN1C(=O)CNC(=O)[C@@H]1CCCN1C(C)=O)C(=O)N[C@H]1CC(=O)NCCCC[C@@H](C(N)=O)NC(=O)[C@H](Cc2c[nH]c3ccccc23)NC(=O)[C@H](CCCNC(=N)N)NC(=O)[C@@H](Cc2ccc3ccccc3c2)NC(=O)[C@H](Cc2cnc[nH]2)NC1=O
13 | 13.2 | CCCC[C@H](NC(C)=O)C(=O)N[C@H]1CC(=O)NCCCC[C@@H](C(=O)N2CCC[C@H]2C(=O)NCC(=O)N2CCC[C@H]2C(=O)NCC(=O)N2CCC[C@H]2C(=O)NCC(=O)N2CCC[C@H]2C(=O)NCC(=O)N2CCC[C@H]2C(=O)NCC(=O)N2CCC[C@H]2C(=O)NCC(=O)N2CCC[C@H]2C(=O)NCC(=O)N2CCC[C@H]2C(=O)NCC(=O)N2CCC[C@H]2C(=O)NCC(=O)N[C@@H](CCCC)C(=O)N[C@H]2CC(=O)NCCCC[C@@H](C(N)=O)NC(=O)[C@H](Cc3c[nH]c4ccccc34)NC(=O)[C@H](CCCNC(=N)N)NC(=O)[C@@H](Cc3ccc4ccccc4c3)NC(=O)[C@H](Cc3cnc[nH]3)NC2=O)NC(=O)[C@H](Cc2c[nH]c3ccccc23)NC(=O)[C@H](CCCNC(=N)N)NC(=O)[C@@H](Cc2ccc3ccccc3c2)NC(=O)[C@H](Cc2cnc[nH]2)NC1=O
14 | 13.1 | CCCC[C@H](NC(C)=O)C(=O)N[C@H]1CC(=O)NCCCC[C@@H](C(=O)N2CCC[C@H]2C(=O)NCC(=O)N2CCC[C@H]2C(=O)NCC(=O)N2CCC[C@H]2C(=O)NCC(=O)N2CCC[C@H]2C(=O)NCC(=O)N2CCC[C@H]2C(=O)NCC(=O)N2CCC[C@H]2C(=O)NCC(=O)N2CCC[C@H]2C(=O)NCC(=O)N2CCC[C@H]2C(=O)NCC(=O)N2CCC[C@H]2C(=O)NCC(=O)N2CCC[C@H]2C(=O)NCC(=O)N2CCC[C@H]2C(=O)NCC(=O)N2CCC[C@H]2C(=O)NCC(=O)N[C@@H](CCCC)C(=O)N[C@H]2CC(=O)NCCCC[C@@H](C(N)=O)NC(=O)[C@H](Cc3c[nH]c4ccccc34)NC(=O)[C@H](CCCNC(=N)N)NC(=O)[C@@H](Cc3ccc4ccccc4c3)NC(=O)[C@H](Cc3cnc[nH]3)NC2=O)NC(=O)[C@H](Cc2c[nH]c3ccccc23)NC(=O)[C@H](CCCNC(=N)N)NC(=O)[C@@H](Cc2ccc3ccccc3c2)NC(=O)[C@H](Cc2cnc[nH]2)NC1=O
15 | 12 | CCCC[C@H](NC(=O)CNC(=O)[C@@H]1CCCN1C(=O)CNC(=O)[C@@H]1CCCN1C(=O)CNC(=O)[C@@H]1CCCN1C(=O)CNC(=O)[C@@H]1CCCN1C(=O)CNC(=O)[C@@H]1CCCN1C(=O)CNC(=O)[C@@H]1CCCN1C(=O)CNC(=O)[C@@H]1CCCN1C(=O)CNC(=O)[C@@H]1CCCN1C(=O)CNC(=O)[C@@H]1CCCN1C(=O)[C@H](Cc1c[nH]c2ccccc12)NC(=O)[C@H](CCCNC(=N)N)NC(=O)[C@@H](Cc1ccccc1)NC(=O)[C@H](Cc1cnc[nH]1)NC(=O)[C@H](CCC(=O)O)NC(=O)[C@H](CCCC)NC(=O)[C@H](CO)NC(C)=O)C(=O)N[C@H]1CC(=O)NCCCC[C@@H](C(N)=O)NC(=O)[C@H](Cc2c[nH]c3ccccc23)NC(=O)[C@H](CCCNC(=N)N)NC(=O)[C@@H](Cc2ccc3ccccc3c2)NC(=O)[C@H](Cc2cnc[nH]2)NC1=O
